# Experimental data as given in PMC3269312 (International journal of inorganic chemistry, 2011).
# Key:
# [1] = system: ct-DNA; settings: cited from earlier work
# [2] = system: ct-DNA; assay: Fluorescence competition experiment with ethidium bromide; type: binding, calf
# Procedure, shortened: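 Ethidium bromide is pre-bound to calf-thymus DNA, and the intercalated adduct is excited near 520 nm. Test compound is added as quencher, and the loss of adduct emission is followed. Relative fluorescence (F0/F) is plotted against quencher concentration per the Stern-Volmer equation, giving the quenching constant.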
Molecule,"KEB, binding constant of EB to DNA [1]","KSV, Stern-Volmer quenching constant ([2]; EB-DNA adduct, λex = 520 nm, [EB] = 0.33 μM, [DNA] = 10 μM, 298 K)","apparent binding constant (Kapp) with ct-DNA ([2]; from [complex] at 50% of initial EB-DNA fluorescence, KEB = 1.2 × 10^6 M^−1)"
"CC[n+]1c(-c2ccccc2)c2cc(N)ccc2c2ccc(N)cc21 [EB, ethidium bromide]",1.2e+06 M⁻¹,–,–
Zn(acnTSC)2Cl2 [Complex 1],–,(7.48 ± 0.29) × 10^3 M^−1,3530 M⁻¹
